ChEMBL document CHEMBL2396521, “Development and characterization of glutamyl-protected N-hydroxyguanidines as reno-active nitric oxide donor drugs with therapeutic potential in acute renal failure” (J Med Chem, 2013)
The source made the active and inactive calls. The rule behind the calls is not given here.

Columns and labels:
Aorta [1] = assay: Vasodilatory activity in Wistar rat endothelium-intact aorta assessed as reduction of acetylcholine-induced vasoconstriction; assay type: functional, tissue-based
Outline: (§1)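 Male Wistar rat aortic rings (~3 mm) in a myograph at 37 °C in oxygenated Krebs, stretched to 15 mN, with maximal contraction set by 60 mM KCl and endothelium checked with ACh. Precontracted rings received NHG as a single 100 μM dose or cumulatively at 1−100 μM. Parallel rings were exposed before and during dosing to L-NAME 200 μM, L-Arg 100 μM, Hb 10 μM or ODQ 50 μM.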

Aorta [2] = assay: Vasodilatory activity in Wistar rat endothelium-intact aorta assessed as reduction of acetylcholine-induced vasoconstriction at 100 uM in presence of hemoglobin; assay type: functional, tissue-based; outline: as §1
Aorta [3] = assay: Vasodilatory activity in Wistar rat endothelium-intact aorta assessed as reduction of acetylcholine-induced vasoconstriction at 100 uM in presence of L-Arg; assay type: functional, tissue-based; outline: as §1
Aorta [4] = assay: Vasodilatory activity in Wistar rat endothelium-intact aorta assessed as reversibility of reduction of acetylcholine-induced vasoconstriction in presence of ODQ; assay type: functional; parameters: concentration or dose not given beside the values
Aorta [5] = assay: Vasodilatory activity in Wistar rat endothelium-intact aorta assessed as reduction of acetylcholine-induced vasoconstriction at 100 uM in presence of L-NAME; assay type: functional, tissue-based; outline: as §1
Aorta [6] = assay: Vasodilatory activity in Wistar rat endothelium-intact aorta assessed as reduction of acetylcholine-induced vasoconstriction at 100 uM in presence of ODQ; assay type: functional, tissue-based; outline: as §1
Aorta [7] = assay: Vasodilatory activity in Wistar rat endothelium-intact aorta assessed as reduction of acetylcholine-induced vasoconstriction at 100 uM in presence of gamma-glutamyl transpeptidase; assay type: functional
Outline: (§2)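 Aortic ring myograph (rat, 37 °C, Krebs, precontracted). The glutamyl prodrug at 10 mM was preincubated with γ-GT (100 mU/5 mM gly-gly) for 1 h at 37 °C before addition to the bath at 100 μM. Hemoglobin (10 μM), where present, was used as NO scavenger.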

Aorta [8] = assay: Vasodilatory activity in Wistar rat endothelium-intact aorta assessed as reduction of acetylcholine-induced vasoconstriction at 100 uM; assay type: functional, tissue-based; outline: as §1
Rattus norvegicus [9] = species: Rattus norvegicus; assay: Induction of NOx production in Wistar rat renal cortex homogenates at 100 uM after 1 hr by Griess test in presence of L-NAME; assay type: functional, tissue-based
Outline: (§3)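 Crude homogenates of liver, renal cortex or renal medulla from freshly killed adult male Wistar rats, prepared in ice-cold HBSS with 1% Triton X. NHG at 100 μM was incubated for 1 h at 37 °C, with or without L-NAME (200 μM), then spun at 1000g and 4 °C. NOx (nitrite + nitrate) was measured by Griess assay. n = 4−5; paired t-tests.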

Rattus norvegicus [10] = species: Rattus norvegicus; assay: Induction of NOx production in Wistar rat renal medullar homogenates at 100 uM after 1 hr by Griess test; assay type: functional, tissue-based; settings: Renal medulla; outline: as §3
[11] = Induction of xanthine/xanthine oxidase-mediated NOx production at 100 uM after 1 hr by Griess test in presence of allopurinol; assay type: physicochemical
Outline: (§4)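 Cell-free xanthine/xanthine oxidase (100 μM X / 100 mU XO) was made fresh daily in KPE buffer. NHG at 100 μM was incubated for 1 h at 37 °C, with or without allopurinol (100 μM), then centrifuged at 1000g and 4 °C. NOx was measured by Griess assay. n = 4−5; paired t-tests.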

[12] = Induction of xanthine/xanthine oxidase-mediated NOx production at 100 uM after 1 hr by Griess test in presence of gamma-glutamyl transpeptidase; assay type: physicochemical
Liver [13] = assay: Induction of NOx production in Wistar rat liver homogenates at 100 uM after 1 hr by Griess test in presence of gamma-glutamyl transpeptidase; assay type: functional, tissue-based
Rattus norvegicus [14] = species: Rattus norvegicus; assay: Induction of NOx production in Wistar rat renal cortex homogenates at 100 uM after 1 hr by Griess test; assay type: functional, tissue-based; outline: as §3
Rattus norvegicus [15] = species: Rattus norvegicus; assay: Induction of NOx production in Wistar rat renal cortex homogenates at 100 uM after 1 hr by Griess test in presence of gamma-glutamyl transpeptidase; assay type: functional, tissue-based
[16] = Induction of xanthine/xanthine oxidase-mediated NOx production at 100 uM after 1 hr by Griess test; assay type: physicochemical; outline: as §4
Liver [17] = assay: Induction of NOx production in Wistar rat liver homogenates at 100 uM after 1 hr by Griess test; assay type: functional, tissue-based; outline: as §3
Rattus norvegicus [18] = species: Rattus norvegicus; assay: Induction of NOx production in Wistar rat renal medullar homogenates at 100 uM after 1 hr by Griess test in presence of gamma-glutamyl transpeptidase; assay type: functional, tissue-based; settings: Renal medulla
Rattus norvegicus [19] = species: Rattus norvegicus; assay: Induction of NOx production in Wistar rat renal medullar homogenates at 100 uM after 1 hr by Griess test in presence of L-NAME; assay type: functional, tissue-based; settings: Renal medulla; outline: as §3
Liver [20] = assay: Induction of NOx production in Wistar rat liver homogenates at 100 uM after 1 hr by Griess test in presence of L-NAME; assay type: functional, tissue-based; outline: as §3
Kidney [21] = assay: Prodrug activation in Wistar rat kidney homogenates assessed as formation of N-(4-Phenylethyl)-N'-hydroxyguanidine Hydrochloride at 1 to 100 uM; assay type: tissue-based; settings: tissue homogenate, TDE = time-dependent effect
Outline: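 Prodrug at 1, 10 or 100 μM was incubated with freshly pooled (n = 3) male Wistar rat kidney homogenate. Samples were taken every 15 min over 45 min, and the parent NHG was quantified by positive-ion LC-MS/MS on a C18 column with 0.1% formic acid in 95% water/5% acetonitrile. Total protein was determined by Lowry assay.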

Kidney [22] = assay: Prodrug activation in Wistar rat kidney homogenates assessed as formation of N-(4-Phenylethyl)-N'-hydroxyguanidine Hydrochloride after 10 to 40 mins; assay type: tissue-based; settings: tissue homogenate
Kidney [23] = assay: Vasodilatory activity in Wistar rat isolated perfused rat kidney model in presence of gamma-glutamyl transpeptidase; assay type: functional, tissue-based
Outline: (§5)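 Isolated perfused kidney from a pentobarbital-anaesthetized (i.p.) male Wistar rat, perfused at 10 mL/min with perfusion pressure read via a side-port transducer. After 20 min equilibration, pressure was raised to 120−140 mmHg with phenylephrine (0.3 μM increments). Compound was added cumulatively to the perfusate (1 μM to 1 mM).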

Kidney [24] = assay: Vasodilatory activity in Wistar rat isolated perfused rat kidney model at 250 uM in presence of gamma-glutamyl transpeptidase; assay type: functional, tissue-based; outline: as §5
Aorta [25] = assay: Vasodilatory activity in Wistar rat endothelium-intact aorta assessed as reduction of acetylcholine-induced vasoconstriction at 100 uM in presence of gamma-glutamyl transpeptidase and oxyhemoglobin; assay type: functional, tissue-based; outline: as §2

## Cl.N/C(=N\O)NCCc1ccccc1
Aorta [1]
  EC50: 25.1 µM
Aorta [2]
  Activity: inactive
Aorta [3]
  Activity: inactive
Aorta [4]
  Activity: 75%
Aorta [5]
  Activity: inactive
Aorta [6]
  Activity: inactive

## COc1cccc(CCN/C(N)=N/O)c1.Cl
Aorta [1]
  EC50: 3.98 µM
Aorta [4]
  Activity: 9%

## CN(CCCC(=O)O)c1noc(CC[C@H](N)C(=O)O)n1
Aorta [7]
  Activity: inactive
Aorta [8]
  Activity: inactive

## N=C(NO)NCCC[C@H](N)C(=O)O
Aorta [2]
  Activity: inactive
Rattus norvegicus [9]
  Activity: inactive
Rattus norvegicus [10]
  Activity: 5 µM
[11]
  Activity: Not Active
Aorta [3]
  Activity: inactive
[12]
  Activity: Not Active
Liver [13]
  Activity: inactive
Rattus norvegicus [14]
  Activity: 5 µM
Aorta [5]
  Activity: inactive
Rattus norvegicus [15]
  Activity: inactive
[16]
  Activity: 5 µM
Liver [17]
  Activity: 5 µM
Rattus norvegicus [18]
  Activity: inactive
Aorta [8]
  Activity: Active
Aorta [6]
  Activity: inactive
Rattus norvegicus [19]
  Activity: inactive
Liver [20]
  Activity: inactive

## N/C(=N\OCc1ccc(NC(=O)CC[C@H](N)C(=O)O)cc1)NCCc1ccccc1
Aorta [4]
  Activity: Active
Aorta [7]
  Activity: Active
Kidney [21]
  Drug metabolism: tde
Kidney [22]
  Drug metabolism: Dose-dependent effect
Aorta [8]
  Activity: Active
Kidney [23]
  EC50: 50 µM

## Cl.N/C(=N\O)NCCCc1ccccc1
Aorta [1]
  EC50: 15.8 µM
Aorta [4]
  Activity: 68%

## N/C(=N\O)NCCc1ccc(O)cc1
Aorta [1]
  EC50: 63.1 µM

## Cc1ccc(CCN/C(N)=N/O)cc1.Cl
Aorta [1]
  EC50: 12.6 µM
Aorta [4]
  Activity: 35%

## Cl.N/C(=N\O)NCCc1ccc(Cl)cc1
Aorta [1]
  EC50: 100 µM
Aorta [4]
  Activity: 11%

## Cl.N/C(=N\O)NCCc1ccc(F)cc1
Aorta [1]
  EC50: 63.1 µM
Aorta [4]
  Activity: 11%

## CCCCN/C(N)=N/O.Cl
Aorta [1]
  EC50: 31.6 µM
Aorta [4]
  Activity: 100%

## Cl.N/C(=N\O)NCCc1cccc2ccccc12
Aorta [1]
  EC50: 50.1 µM
Aorta [4]
  Activity: 1%

## COc1ccccc1CCN/C(N)=N/O.Cl
Aorta [1]
  EC50: 20 µM
Aorta [4]
  Activity: 14%

## CN(CCCC(=O)O)C(N)=O
Aorta [1]
  pEC50: inactive
Rattus norvegicus [9]
  Activity: Active
Rattus norvegicus [10]
  Activity: 1 µM
[11]
  Activity: Active
Rattus norvegicus [14]
  Activity: 1 µM
[16]
  Activity: Not Active
Liver [17]
  Activity: 1 µM
Rattus norvegicus [19]
  Activity: Active
Liver [20]
  Activity: Active

## CN(CCCC(=O)O)/C(N)=N/O
Rattus norvegicus [10]
  Activity: 1 µM
Rattus norvegicus [14]
  Activity: 1 µM
Aorta [5]
  Activity: inactive
[16]
  Activity: Active
Liver [17]
  Activity: 1 µM
Aorta [8]
  Activity: Active

## COc1ccc(CCN/C(N)=N/O)cc1.Cl
Aorta [1]
  EC50: 50.1 µM
Aorta [4]
  Activity: 40%

## Cl.N/C(=N\O)NCCCCc1ccccc1
Aorta [1]
  EC50: 631 µM
Aorta [4]
  Activity: 28%

## Cl.N/C(=N\O)NCCc1ccc(Br)cc1
Aorta [1]
  EC50: 15.8 µM
Aorta [4]
  Activity: 34%

## N[C@@H](CCC(=O)NCCCC(=O)N/C(=N\OC(=O)CCCNC(=O)CC[C@H](N)C(=O)O)NCCc1ccccc1)C(=O)O
Kidney [24]
  Activity: inactive

## CN(CCCC(=O)O)/C(=N\O)NC(=O)CC[C@H](N)C(=O)O
Aorta [7]
  Activity: 18%
Aorta [25]
  Activity: inactive
Aorta [8]
  Activity: inactive

## Cl.N=C(NO)NCc1ccccc1
Aorta [1]
  EC50: 12.6 µM
Aorta [4]
  Activity: 37%
